Hits are enriched below; roughly 4.3% of the tested compounds scored in any of these assays.
SMARCA2 act – increases SMARCA2 function in MMTV reporter cells | MG213 cells, MMTV-luciferase reporter, dexamethasone, overnight | 1% of 370,000 active | AID 652017 | activation, % at 9.1 µM; in the data active = activation above about 7.8%
SR-BI HDL uptake – mouse SR-BI HDL lipid transfer inhibition. 0.96% of 320,000 active. ldlA[mSR-BI] CHO cells, DiI-HDL uptake fluorescence, 3 h. AID 488896. Q61009. inhibition, % at 12.5 µM;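 active = mean replicate inhibition of at least 70% and a set share of replicates each scoring 70 or more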
Target sequence (Q61009 whole entry, looked up): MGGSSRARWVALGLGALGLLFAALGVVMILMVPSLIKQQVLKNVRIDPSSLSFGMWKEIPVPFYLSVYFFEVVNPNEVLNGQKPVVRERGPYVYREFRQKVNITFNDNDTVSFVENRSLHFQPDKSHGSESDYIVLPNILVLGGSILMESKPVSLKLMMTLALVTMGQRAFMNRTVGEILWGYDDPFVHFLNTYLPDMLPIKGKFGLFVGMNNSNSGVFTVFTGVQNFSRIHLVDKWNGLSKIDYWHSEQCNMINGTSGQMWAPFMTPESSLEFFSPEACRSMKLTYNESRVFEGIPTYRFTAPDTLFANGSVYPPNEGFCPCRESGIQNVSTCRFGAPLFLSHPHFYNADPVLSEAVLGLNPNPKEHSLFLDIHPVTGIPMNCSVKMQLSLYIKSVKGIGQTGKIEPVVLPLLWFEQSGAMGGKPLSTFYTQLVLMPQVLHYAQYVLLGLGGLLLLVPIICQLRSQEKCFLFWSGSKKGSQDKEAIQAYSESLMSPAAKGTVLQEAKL
CR mimetic SO – lowers age-related superoxide in aged yeast cells; S. cerevisiae aged cells, superoxide DHE fluorescence; active compounds read low; superoxide response (% of plate mean), % at 10 µM; 0.18% of 330,000 active;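 active = superoxide response under a set limit, about three screen SD below normal, cut at about 65% in these data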;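 note: yeast aged for seven days with compound at 30 °C before DHE staining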
SR-BI uptake up – enhances SR-BI lipid uptake from DiI-HDL | AID 504775 | 0.096% of 320,000 active | activation, % at 12.5 µM | CHO ldlA[mSR-BI] cells, DiI-HDL uptake fluorescence, 3 h; 100 = double the neutral-control signal;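 active = mean replicate activation of at least 60% and every replicate at or above 60%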
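Material: SR-BI-overexpressing, LDLR-lacking CHO cells; schedule: compound exposure 3 h, 37 °C; reagent: DiI-labelled HDL at 10 µg/mL final; technique: bottom-read fluorescence, 550/595 nm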
Hep lipid drop – hepatic lipid droplet formation modulation; inhibition, % at 6.5 µM; 0.4% of 240,000 active; AML12 mouse hepatocytes, oleate lipid droplets, BODIPY imaging;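 active = lipid droplet intensity inhibited by at least 50%, with more than 500 cells counted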
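Assay system: AML12 mouse liver cells | Compound: 6.5 µM single-point dosing | Schedule: Overnight exposure | Technique: Fluorescence imaging, 20x objective, two fields per well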
AHR act – activators of human aryl hydrocarbon receptor | activation, % at 5 µM | AHR-responsive luciferase reporter cells, luminescence | 2.5% of 320,000 active; in the data active = activation above about 47%
AHR act confirm – human AHR activation, confirmation; AID 2845; human cells, AHR-responsive luciferase reporter, luminescence; activation, % at 9 µM; 87% of 2,300 active; shares compounds with AHR act; in the data active = activation above about 49%;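 note: HepG2 hepatoma cells carrying a DRE-driven firefly luciferase reporter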
PXR counter – PXR activation, counter-screen for AHR activators; cell-based PXR reporter, luciferase luminescence; 88% of 2,300 active; shares compounds with AHR act; activation, % at 11.6 µM; in the data active = activation above about 11%;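 note: human hepatoma DPX-2 cells expressing full-length human PXR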
A number is an active result; 0 = inactive; - = not tested or not shown.

SMILES | SMARCA2 act | SR-BI HDL uptake | CR mimetic SO | SR-BI uptake up | Hep lipid drop | AHR act | AHR act confirm | PXR counter
CC(=O)Nc1nc(-c2ccccc2)nc(C)c1C(C)=O | 0 | - | 0 | - | 0 | 80 | 105 | 24
N/C(=N\OC(=O)c1ccc(Cl)cc1Cl)c1ccc(Cl)cc1 | 0 | 0 | 0 | 0 | - | 0 | - | -
O=C1c2cccc3cccc(c23)C(=O)N1CCN1CCN(C(=S)Nc2ccc(Cl)cc2)CC1 | 0 | 0 | 0 | 0 | 0 | 97 | 110 | 65
Cc1ccc(C)c(NC(=S)c2ccccn2)c1 | 0 | 0 | 0 | 0 | - | 118 | 106 | 26
COc1ccc(CN2C(C(=O)NC3CCCC3)CSCCS2(=O)=O)cc1 (stereo unspecified) | 0 | - | - | - | - | - | - | -
CCOC(=O)C1(C(=O)OCC)N=C(c2ccccc2)C=C1c1ccccc1 | 0 | - | - | - | - | - | - | -
COc1ccc(-c2csc(Nc3cccc(C)n3)n2)cc1 | 0 | 0 | 0 | 0 | 0 | 88 | 97 | 19
Cn1nc(C(=O)Nc2ccc3c(c2)OCO3)c2ccccc2c1=O | 0 | 0 | 0 | 0 | 0 | 123 | 107 | 0
O=C(CSCC(=O)Nc1nc(-c2ccc3c(c2)OCO3)cs1)Nc1nccs1 | 0 | 0 | 0 | 0 | 0 | 100 | 63 | 27
Clc1ccc(C2=Nc3cc(Cl)ccc3OC2)cc1 | 0 | 0 | 0 | 0 | 0 | 104 | 129 | 0
Cc1cc(C(=O)Nn2c(-c3ccc(Br)cc3)nc3ccccc3c2=O)ccc1[N+](=O)[O-] | 0 | 0 | 0 | 0 | 0 | 83 | 48 | 49
COC(=O)c1ccc(S(=O)(=O)N2CCC(NC(=O)CCc3ccccc3)CC2)cc1 | 0 | - | - | - | - | - | - | -
CCCN1Cc2cccc(C(=O)NCc3ccc4c(c3)OCO4)c2C1=O | 0 | 0 | 0 | 0 | 0 | 80 | 50 | 141
COc1ccc(C(=O)COc2ccccc2C#N)cc1 | 0 | 0 | 0 | 0 | 0 | 90 | 67 | 23
Cc1ccc(NC2=C(NC(=O)c3ccccc3)C(=O)c3ccccc3C2=O)cc1Cl | 0 | 79 | 0 | 0 | 0 | 104 | 106 | 93
CCOC(=O)N1C(=O)C[C@](Sc2ccc(OC)cc2)(C(=O)N2CCCC2)[C@H]1c1ccc(OC)cc1 | 0 | - | - | - | - | - | - | -
CCOc1ccccc1-c1nc(-c2ccc(NC(=O)c3ccc(Br)o3)cc2)no1 | 0 | - | 0 | - | 0 | 123 | 106 | 19
Cn1nccc1C(=O)Nc1ccc2c(c1)OCO2 | 0 | 0 | 0 | 0 | 0 | 104 | 60 | 19
Cc1cccc(NC(=O)c2cc(N3CCOCC3)nc3ccccc23)c1 | 0 | 0 | 0 | 0 | - | 0 | - | -
CC[C@@H](CCCc1ccc(OC)cc1)CCC(=O)N(c1ccccc1)c1ccccc1 | 0 | - | - | - | - | - | - | -
COC(=O)C1=C(C)N(Cc2ccccc2C(F)(F)F)C(=NCc2ccccc2C(F)(F)F)NC1c1cccc(C(F)(F)F)c1 (stereo unspecified) | 0 | - | - | - | - | - | - | -
O=C(NCCc1ccccn1)c1c(-c2ccsc2)sc2ccccc12 | 0 | 0 | 0 | 0 | - | 128 | 92 | 161
O=C(C(=O)N1CCN(S(=O)(=O)c2cccc3ccccc23)CC1)c1cccc(C(F)(F)F)c1 | 0 | - | - | - | - | - | - | -
Cc1ccc(NC(=S)c2nc3ccccc3s2)cc1 | 0 | 0 | 0 | 0 | - | 82 | 58 | 18
COC(=O)[C@]12C[C@H](CC(=O)N3CCC(c4ccccc4)CC3)C(=O)N(Cc3cccc4ccccc34)C1=C[C@H](COCc1ccccc1)O[C@@H]2C | 0 | - | - | - | - | - | - | -
SMILES | SMARCA2 act | SR-BI HDL uptake | CR mimetic SO | SR-BI uptake up | Hep lipid drop | AHR act | AHR act confirm | PXR counter
O=C(COc1ccc(Br)cc1CNCCc1ccccc1)NCc1ccccc1 | 0 | 0 | 0 | 0 | 0 | 114 | 90 | 44
CC(COc1cc(F)cc(F)c1)CN1CCC(C(O)(c2ccccc2)c2ccccc2)CC1 (stereo unspecified) | 0 | - | - | - | - | - | - | -
CC(C)(C)c1ccc(C(=O)Nc2nnc(Cc3c[nH]c4ccccc34)s2)cc1 | 0 | 0 | 0 | 0 | 0 | 90 | 88 | 14
CCOc1ccc(-n2c(SCC(=O)c3ccc4ccccc4c3)nnc2-c2ccc(OC)cc2)cc1 | 0 | - | - | - | - | - | - | -
Cc1ccc(C)c(NC(=O)C2(C)CC3c4ccccc4C2c2ccccc23)c1 (stereo unspecified) | 0 | - | 0 | - | - | 0 | - | -
Cc1[nH][nH]c(=O)c1N=Nc1ccc(Br)c(Cl)c1 | 0 | 0 | 0 | 0 | - | 85 | 128 | 11
CCCc1nn(C)c(C(=O)Nc2cccc3ccccc23)c1Cl | 0 | 0 | 0 | 0 | 0 | 93 | 74 | -
Cc1ccc(C2Nc3ccccc3-c3nc4ccccc4n32)o1 (stereo unspecified) | 0 | 0 | 0 | 0 | 0 | 116 | 74 | 53
COc1ccccc1-n1nnnc1SCC(=O)Nc1ccc(C)c(N)c1 | 0 | 0 | 0 | 0 | 0 | 94 | 81 | 58
Cc1ccccc1NC(=O)/C(C#N)=C\c1cn(CC(=O)O)c2ccccc12 | 0 | 0 | 0 | 0 | 0 | 0 | - | -
COc1ccccc1C(=O)Nc1ccc2c(C)cc(=O)oc2c1 | 0 | 0 | 0 | 0 | 0 | 98 | 98 | 41
Cn1c(=NC(=O)C2CC2)sc2cccc(F)c21 | 0 | 0 | 0 | 0 | - | 100 | 119 | 23
O=C1c2cccc3cccc(c23)C(=O)N1CCN1CCN(C(=S)Nc2ccccc2)CC1 | 0 | 72 | 0 | 0 | 0 | 98 | 101 | 98
CC(C)C(=O)N[C@H]1[C@H](O)CCC[C@@]12C(=O)N(Cc1ccccc1)c1ccccc12 | 0 | - | - | - | - | - | - | -
CCCOc1ccc(C(=O)N2CCC(Oc3cccnc3)CC2)cc1 | 0 | - | - | - | - | - | - | -
NC(=O)[C@H]1CC2(CC(c3cccc(NC(=O)COc4ccc(Cl)cc4)c3)=NO2)CN1C(=O)c1ccc(Cl)cc1 (stereo partly specified) | 0 | 0 | 0 | 0 | 0 | 0 | - | -
CCC(=O)N1CCN(c2ccc(NC(=O)COc3ccccc3Cl)cc2)CC1 | 0 | 0 | 0 | 0 | 0 | 0 | - | -
CCOC(=O)c1ccc2c(c1)nc(-c1ccc(F)cc1)c1nccn12 | 0 | 0 | 0 | 0 | 0 | 85 | 99 | 24
CCn1c(Cc2cccs2)nnc1SCC(=O)Nc1ccc2c(c1)OCCO2 | 0 | - | - | - | - | - | - | -
CCCCN(C)S(=O)(=O)c1ccc2[nH]c(=O)oc2c1 | 0 | - | - | - | - | - | - | -
O=C(N/N=C/c1c[nH]c2ccccc12)c1ccc(O)c(O)c1 | 0 | 0 | 0 | 0 | 0 | 0 | - | -
Cn1nccc1C(=O)Oc1ccc(/C=N/NC(=O)c2ccccc2O)cc1 | 0 | 0 | 0 | 0 | 0 | 93 | 0 | 0
N/C(=N\OC(=O)c1cccc2ccccc12)c1cccnc1 | 0 | 0 | 0 | 0 | 0 | 85 | 55 | 15
COc1ccc2[nH]c3c(N4CC(C)OC(C)C4)ncnc3c2c1 (stereo unspecified) | 0 | - | 0 | - | 0 | 126 | 94 | 22
